{"source": "paper PMC3334839", "about": "(The Journal of Neuroscience, 2012)", "key": {"[1]": {"system": "native GlyRs in cultured spinal neurons", "assay": "Whole-cell patch-clamp of Gly-activated current", "assay_type": "cell-based, rat", "conditions": "vs vehicle", "method_in_brief": "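Spinal cords from postnatal day 0 rats, papain-dissociated (20 U/ml, 37°C, 40 min). Plated at 300,000 cells/ml on poly-d-lysine in MEM/10% FBS, cultured ≥10 d, washed 30 min in external solution. Whole-cell, −60 mV, 20–22°C.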"}, "[2]": {"target": "T1, S296A mutant human α1 GlyR (Homo sapiens, UniProt P23415, S324A)", "T1 sequence (P23415 29-457 S324A)": "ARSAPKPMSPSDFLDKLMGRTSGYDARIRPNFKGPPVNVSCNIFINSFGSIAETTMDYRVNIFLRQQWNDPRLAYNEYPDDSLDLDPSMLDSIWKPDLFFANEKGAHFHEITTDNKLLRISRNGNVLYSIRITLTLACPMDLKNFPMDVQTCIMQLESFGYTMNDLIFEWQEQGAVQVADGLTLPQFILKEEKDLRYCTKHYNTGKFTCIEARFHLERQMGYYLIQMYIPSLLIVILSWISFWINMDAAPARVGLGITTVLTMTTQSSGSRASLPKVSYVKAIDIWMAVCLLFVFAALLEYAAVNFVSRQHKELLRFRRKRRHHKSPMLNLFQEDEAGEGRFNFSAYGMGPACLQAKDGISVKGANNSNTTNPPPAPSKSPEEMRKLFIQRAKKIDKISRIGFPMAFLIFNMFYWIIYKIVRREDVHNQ", "assay": "cell-based", "assay_type": "cell-based", "conditions": "for effect of S296A mutation on cannabinoid-induced potentiation of IGly: cannabinoid 1 μM, EC2 Gly (10 μM), vs wild-type α1"}, "human α1 GlyR": {"target": "T2, human α1 GlyR (Homo sapiens, UniProt P23415)", "T2 sequence (P23415 29-457)": "T1 sequence (P23415 29-457 S324A) with A296S", "assay": "cell-based", "assay_type": "cell-based", "conditions": "for efficacy in potentiating IGly relative to AEA: concentration-response, α1 subunit (Fig. 5B)"}, "rat α3 GlyR": {"target": "T3, rat α3 GlyR (Rattus norvegicus, UniProt P24524)", "T3 sequence (P24524 34-464)": "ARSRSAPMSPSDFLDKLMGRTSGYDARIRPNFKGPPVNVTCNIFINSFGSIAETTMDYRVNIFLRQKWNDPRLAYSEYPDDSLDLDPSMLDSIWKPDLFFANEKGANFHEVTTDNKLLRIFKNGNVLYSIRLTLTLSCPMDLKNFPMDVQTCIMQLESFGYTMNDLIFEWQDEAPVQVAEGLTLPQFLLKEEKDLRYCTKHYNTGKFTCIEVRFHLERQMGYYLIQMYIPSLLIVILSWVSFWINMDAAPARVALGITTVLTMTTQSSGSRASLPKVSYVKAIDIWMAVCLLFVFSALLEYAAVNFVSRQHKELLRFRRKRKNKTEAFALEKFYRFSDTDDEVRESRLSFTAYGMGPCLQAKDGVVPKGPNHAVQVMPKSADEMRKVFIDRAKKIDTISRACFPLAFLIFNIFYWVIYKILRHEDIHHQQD", "assay": "Whole-cell patch-clamp of IGly in HEK-293 cells expressing α3 GlyRs", "assay_type": "cell-based", "conditions": "read-out: EC50 for Gly (concentration-response curve); α3 subunit"}, "rat α2 GlyR": {"target": "T4, rat α2 GlyR (Rattus norvegicus, UniProt P22771)", "T4 sequence (P22771 28-452)": "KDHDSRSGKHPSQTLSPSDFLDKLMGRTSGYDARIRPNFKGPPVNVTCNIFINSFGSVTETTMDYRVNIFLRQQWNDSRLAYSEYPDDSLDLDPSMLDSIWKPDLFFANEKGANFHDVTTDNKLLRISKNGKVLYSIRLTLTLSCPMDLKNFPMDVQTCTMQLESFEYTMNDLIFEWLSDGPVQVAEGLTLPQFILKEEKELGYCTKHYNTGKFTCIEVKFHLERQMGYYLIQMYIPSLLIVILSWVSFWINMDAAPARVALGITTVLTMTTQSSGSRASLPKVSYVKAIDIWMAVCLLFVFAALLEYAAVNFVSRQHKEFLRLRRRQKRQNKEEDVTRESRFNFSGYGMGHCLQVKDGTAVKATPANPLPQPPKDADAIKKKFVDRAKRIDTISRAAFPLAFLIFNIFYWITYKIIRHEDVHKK", "assay": "Whole-cell patch-clamp of IGly in HEK-293 cells expressing α2 GlyRs", "assay_type": "cell-based", "conditions": "read-out: EC50 for Gly (concentration-response curve); α2 subunit"}, "[3]": {"conditions": "3 μM coapplied, apparently competitive, parallel rightward shift"}, "[4]": {"conditions": "HEK293, read-out: inhibition of IGly"}}, "note": "Substitutions are numbered along the chain they refer to."}
{"compound": "Oc1cc2c(cc1O)CN(C(=S)NCCc1ccc(Cl)cc1)CCC2", "note": "[capsazepine]", "values": [{"measurement": "effect of antagonist on AEA-induced potentiation of IGly", "setting": "[1]; antagonist 2 μM", "value": "did not significantly alter"}]}
{"compound": "CCCCCc1cc(O)c2c(c1)OC(C)(C)[C@@H]1CCC(C)=C[C@@H]21", "note": "[THC, Δ^9-tetrahydrocannabinol]", "values": [{"measurement": "effect of S296A mutation on cannabinoid-induced potentiation of IGly", "setting": "[2]", "value": "significantly reduced"}]}
{"compound": "Desoxyanandamide [Desoxy-AEA]", "values": [{"measurement": "effect on AEA-induced potentiation of IGly", "setting": "human α1 GlyR; [3]", "value": "inhibited"}, {"measurement": "effect on THC-induced potentiation of IGly", "setting": "human α1 GlyR; [3]", "value": "inhibited"}, {"measurement": "efficacy in potentiating IGly relative to AEA", "setting": "human α1 GlyR", "value": "reduced efficacy"}]}
{"compound": "CCCCCC=CCC=CCC=CCC=CCCCC(=O)NCC", "note": "[Dehydroxyl-AEA, Dehydroxylanandamide]", "values": [{"measurement": "efficacy in potentiating IGly relative to AEA", "setting": "human α1 GlyR", "value": "reduced efficacy"}]}
{"compound": "O=C1C[C@@H]2OCC=C3CN4CC[C@]56c7ccccc7N1[C@H]5[C@H]2[C@H]3C[C@H]46", "note": "[strychnine]", "values": [{"measurement": "inhibition at 0.1 µM", "setting": "[2]; [4]", "value": "81 ± 13", "unit": "%"}, {"measurement": "inhibition at 0.1 µM", "setting": "human α1 GlyR; [4]", "value": "78 ± 9", "unit": "%"}]}
{"compound": "SR144528", "values": [{"measurement": "effect of antagonist on AEA-induced potentiation of IGly", "setting": "[1]; antagonist 1 μM", "value": "did not significantly alter"}]}
{"compound": "CCCCCCC(C)(C)c1cc(O)c2c(c1)OC(C)(C)[C@@H]1CC=C(CO)C[C@@H]21", "note": "[HU210]", "values": [{"measurement": "effect of S296A mutation on cannabinoid-induced potentiation of IGly", "setting": "[2]", "value": "significantly reduced"}]}
{"compound": "C=C(C)[C@@H]1CCC(C)=C[C@H]1c1c(O)cc(CCCCC)cc1O", "note": "[CBD, cannabidiol]", "values": [{"measurement": "effect of S296A mutation on cannabinoid-induced potentiation of IGly", "setting": "[2]", "value": "significantly reduced"}]}
{"compound": "Cc1c(C(=O)NN2CCCCC2)nn(-c2ccc(Cl)cc2Cl)c1-c1ccc(I)cc1", "note": "[AM251]", "values": [{"measurement": "effect of antagonist on AEA-induced potentiation of IGly", "setting": "[1]; antagonist 1 μM", "value": "did not significantly alter"}]}
{"compound": "NCC(=O)O", "note": "[Gly, glycine]", "values": [{"measurement": "maximal current density (MCD)", "setting": "[2]", "value": "906 ± 147", "unit": "pA/pF"}, {"measurement": "maximal current density (MCD)", "setting": "human α1 GlyR", "value": "912 ± 153", "unit": "pA/pF"}, {"measurement": "EC50", "setting": "rat α3 GlyR", "value": "354 ± 29", "unit": "µM"}, {"measurement": "EC50", "setting": "rat α2 GlyR", "value": "128 ± 10", "unit": "µM"}]}
